Compound activity: PubChem BioAssay, The Scripps Research Institute Molecular Screening Center
STAT1 inh: STAT1 signaling inhibitors, primary screen, cell-based, HTS, luciferase reporter; NIH 3T3 STAT1-luciferase reporter, IFN-gamma, luminescence; inhibition, % at 5.5 µM; hit rate 0.35% among 200,000; AID 920, 2007;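 active means inhibition above a set limit, the mean inhibition across all tested compounds plus 3 SD, cut at about 34% in these data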;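 further: 0% = IFN-gamma with DMSO and 100% = IFN-gamma with 300 µM nifuroxazide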
STAT3 activator: IL-6 driven STAT3 reporter potentiators, primary screen, U3A cells, luciferase, luminescence, MLSCN library. hit rate 0.91% among 190,000. IL-6 STAT3-luciferase reporter; 100% = signal with IL-6 EC80 alone. AID 871, 2007. activation (% of control), % at 5.6 µM;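 active means activation above the screen-wide mean of compound activation plus 3 SD, cut at about 130% in these data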;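 further: 0% = background luminescence of wells with medium and substrate only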
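System – human U3A cells carrying STAT3-luciferase construct · Probe or stimulus – Interleukin-6, 33 ng/mL · Schedule – compound 1 h, then IL-6 6 h at 37 °C · Signal – luminescence from STAT3-driven luciferase reporter · Evaluation – percent of IL-6-only median luminescence · Benchmarks – IL-6-only high control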
HSP90 inh: HSP90 inhibitors, primary screen, cell lysate, luminescence. hit rate 0.91% among 290,000. inhibition, % at 5.6 µM. Rabbit reticulocyte lysate, luciferase refolding luminescence, 3 h;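 active means inhibition above the screen-wide mean plus 3 SD, computed separately per campaign, cut at about 16% in these data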;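 further: 0% = DMSO wells and 100% = 60 µM geldanamycin wells; inhibitors lower the luminescence because luciferase stays unfolded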
STAT3 inh-1: IL-6 driven STAT3 reporter inhibitors, primary screen, U3A cells, luciferase, luminescence, MLSCN library; hit rate 0.89% among 190,000; inhibition, % at 5.5 µM; IL-6 STAT3-luciferase reporter; host cell line lacks STAT1; AID 862, 2007;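 active means inhibition above the mean inhibition across all screened compounds plus 3 SD, cut at about 44% in these data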;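 further: 0% = DMSO only wells and 100% = 100 µM nifuroxazide control wells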
STAT3 inh-2: STAT3 reporter inhibitors, retest of hits, confirmation, U3A cells, luciferase, luminescence. IL-6 STAT3 luciferase reporter; cell line lacks STAT1. AID 1265, 2008. hit rate 45% among 1,200. inhibition, % at 5.7 µM. shares compounds with STAT3 inh-1;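 active means inhibition above the hit cutoff computed for the primary STAT3 screen, cut at about 44% in these data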;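 further: 0% = IL-6 plus DMSO and 100% = IL-6 plus nifuroxazide control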
NFkB inh STAT3ct: NF-kB reporter inhibitors in human cells, confirmation, counter-screen for STAT3 inhibitor project, cell-based, HEK293T, luciferase, TNF-alpha stimulus | shares compounds with STAT3 inh-1 | TNF-alpha induced | inhibition, % at 5.7 µM | hit rate 36% among 1,200 | AID 1308, 2008;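 active means inhibition above the mean of solvent-only control wells plus 3 SD, cutoff set per campaign, cut at about 13% in these data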;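 further: 0% = TNF-alpha with DMSO and 100% = TNF-alpha with MG high control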
STAT1 inh STAT3c: STAT1 reporter inhibitors, IFN-gamma induced, confirmation, counter-screen for STAT3 inhibitor project, cell-based, NIH 3T3, luciferase luminescence | shares compounds with STAT3 inh-1 | NIH 3T3 STAT1-luciferase reporter | inhibition, % at 5.7 µM | hit rate 27% among 1,200 | AID 1317, 2008;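 active means inhibition above the mean plus 3 SD of solvent-only control wells, limit set per screening run, cut at about 16% in these data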;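 further: 0% = DMSO with IFN-gamma and 100% = nifuroxazide control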
Numbers without * were called inactive; / = no result shown. This is a sample that favours compounds with a hit; in the whole collection about 2% have one here.

SMILES | STAT1 inh | STAT3 activator | HSP90 inh | STAT3 inh-1 | STAT3 inh-2 | NFkB inh STAT3ct | STAT1 inh STAT3c
CC(C)COC(=O)c1ccc2c(c1O)C(=O)c1ccccc1C2=O | -30.3 | 64.6 | 14.3 | 46.4* | 15.9 | -27.1 | -95.2
CCCCc1ccc(-c2ccc(Br)cc2O)nc1 | -43.0 | 81.9 | 1.6 | 26.2 | / | / | /
CCC(C)(C)c1ccc(OCCCC[n+]2cccc(C)c2)c(C(C)(C)CC)c1 | 29.2 | 45.0 | 6.5 | 66.7* | 50.4* | 2.3 | 15.8
COc1ccc(C(=O)N2CCN(c3ccc([N+](=O)[O-])c(NCCc4ccc(OC)c(OC)c4)c3)CC2)cc1 | 25.8 | 42.9 | 7.9 | 69.7* | 86.6* | 42.1* | 29.3*
CCN(CC)C(=O)c1cccc(NC(=O)CC23CC4CC(CC(C4)C2)C3)c1 | / | / | 0.7 | / | / | / | /
COc1cccc(C2=Nn3c(nnc3-c3ccccc3O)SC2)c1 | 9.6 | 92.0 | 2.4 | 12.7 | / | / | /
Cc1ccc(Nc2nc(-c3ccccc3)cs2)nc1 | / | / | 14.6 | / | / | / | /
COc1ccc(-c2cc(C(=O)N(C)Cc3ccc(F)cc3)c3ccccc3n2)cc1OC | / | / | -4.6 | / | / | / | /
COc1ccc(NC(=O)NCc2ccc3c(c2)OCO3)cc1OC | / | / | -5.7 | / | / | / | /
COc1cccc(/C=C/C(=O)Nc2ccc3c(c2)OCCO3)c1OC | 24.6 | 47.2 | 21.3* | 65.8* | 11.7 | -20.2 | -110.3
C[n+]1c2n(c3ccccc31)N=C(c1cc(C(C)(C)C)c(O)c(C(C)(C)C)c1)CS2 | 18.3 | 34.9 | -0.4 | 79.1* | 78.9* | 36.6* | -3.5
O=C(Nc1ccccc1)c1oc2ccccc2c1NC(=O)C1CC1 | / | / | -4.0 | / | / | / | /
CC(NC(=O)Cn1cccc1)c1ccccc1 (configuration not stated) | / | / | -2.9 | / | / | / | /
COc1ccc(N2CCN(C3CCCN(C(=O)CCN4CCCCO4)C3)CC2)cc1 (configuration not stated) | / | / | 0.5 | / | / | / | /
Cc1ccc(S(=O)(=O)n2nc(C)cc2C)cc1 | -1.4 | 94.1 | 6.0 | 7.2 | / | / | /
Cc1ccc(N(CC(=O)N2CCN(c3ccccc3F)CC2)S(=O)(=O)c2c(C)noc2C)cc1 | / | / | 3.2 | / | / | / | /
Cc1ccc(-c2nc3cc(C)ccc3o2)cc1 | 32.3 | 33.9 | 13.0 | 83.8* | 37.9 | 40.0* | 3.3
CCCCc1ccc(-c2ccc(C)cc2O)nc1 | -59.7 | 56.7 | -1.0 | 51.0* | 16.7 | -36.7 | -113.0
O=C(Nc1ccc(N2CCN(C(=O)c3ccco3)CC2)c(Cl)c1)c1cc2ccccc2o1 | 9.3 | 62.4 | 2.5 | 47.8* | 47.8* | 10.8 | 3.9
O=C(c1cc(-c2ccc(Cl)c(Cl)c2)on1)N1CCCCCC1 | / | / | -1.5 | / | / | / | /
CC(=O)Nc1ccc(C(=O)Nc2ccc3c(c2)OCCO3)cc1 | / | / | -0.6 | / | / | / | /
CCOC(=O)C1CCCCN1C(=O)CCc1c(C)nc2cc(-c3ccccc3)nn2c1C (configuration not stated) | 2.8 | 64.9 | 2.6 | 49.1* | 28.0 | 4.8 | -13.5
Cc1cc(C(=O)COc2ccccc2C(N)=O)c(C)n1CC1CCCO1 (configuration not stated) | 24.5 | 43.7 | 1.9 | 72.9* | 70.4* | 21.8* | 16.5*
CCCCc1ccc(/C=C(\C#N)C(N)=S)s1 | 22.9 | 64.2 | -1.5 | 44.5* | 42.5 | -14.4 | 16.6*
Cc1cc(C(=O)CSc2nnc(-c3cccs3)o2)c(C)n1-c1ccccc1 | 24.4 | 63.9 | 0.0 | 47.4* | 19.5 | 17.1* | -18.4
SMILES | STAT1 inh | STAT3 activator | HSP90 inh | STAT3 inh-1 | STAT3 inh-2 | NFkB inh STAT3ct | STAT1 inh STAT3c
CN(CCC#N)C(=S)NC(=O)c1ccc(S(=O)(=O)N2CCOCC2)cc1 | 9.1 | 99.0 | 5.7 | 9.5 | / | / | /
Cc1ncoc1C(=O)N1CCc2c([nH]c3ccccc23)C1c1ccccc1F (configuration not stated) | 7.8 | 130.5 | 5.7 | -33.2 | / | / | /
Cc1ccc(C(C)c2c(C)c([N+](=O)[O-])cc(C)c2[N+](=O)[O-])cn1 (configuration not stated) | / | / | 2.4 | / | / | / | /
O=C(COC(=O)c1n[nH]c2ccccc12)Nc1ccc(S(=O)(=O)N2CCCC2)cc1 | 4.3 | 45.4 | -0.5 | 70.8* | 51.0* | 5.5 | 9.2
Cc1ccc(-c2nc3cc(N)ccc3o2)cc1 | -26.9 | 51.0 | 8.8 | 59.4* | 17.0 | -15.7 | -119.6
CC1(C)CC2CC(C)(CN2S(=O)(=O)c2ccc(C(=O)Nc3ccc(Cl)c(S(=O)(=O)N4CCOCC4)c3)cc2)C1 (configuration not stated) | 7.8 | 70.1 | 1.9 | 45.1* | 50.4* | 22.2* | 7.1
N#Cc1cc2c(nc1SC1CC(=O)N(c3ccccc3)C1=O)CCC2 (configuration not stated) | 25.9 | 47.6 | 2.8 | 63.9* | 26.7 | 40.8* | -41.0
Cc1ccc(C(=O)Oc2ccccc2N2C(=O)C3CCCCC3C2=O)cc1 (configuration not stated) | 4.3 | 60.3 | -0.9 | 53.7* | 38.3 | -0.7 | 5.7
O=C(NCCc1ccccc1)C1CCCN1C(=O)Nc1ccc(Cl)cc1 (configuration not stated) | / | / | -1.5 | / | / | / | /
CCc1c(C)nc2ncnn2c1NCCc1ccc(Cl)cc1 | 22.7 | 55.8 | 0.5 | 54.1* | 58.8* | 16.5* | 24.6*
O=C(CSc1nnc(NC(=O)c2ccc3c(c2)OCO3)s1)NCc1ccco1 | 23.2 | 58.4 | 7.1 | 53.3* | 21.8 | 2.6 | -17.6
c1ccc(-c2ccc3c(c2)NCCN3)cc1 | / | / | 4.0 | / | / | / | /
CCSc1ccc(-c2ccc(C)cc2)nn1 | 1.0 | 65.0 | 3.0 | 46.6* | 11.9 | -32.0 | -97.8
CCN1CCN(C(=O)c2ccc3nc(-c4ccccc4)c(-c4ccccc4)nc3c2)CC1 | / | / | -2.7 | / | / | / | /
CSc1ccc(CN2CCN(C(=O)c3ccc([N+](=O)[O-])cc3)CC2)cc1 | 3.0 | 56.1 | -1.1 | 54.6* | 59.5* | 12.6 | -3.2
Cc1ccc2oc(-c3ccco3)nc2c1 | -42.1 | 90.0 | -2.7 | 12.5 | / | / | /
COc1ccc(-c2nnc(C)c3nocc23)cc1 | / | / | 1.4 | / | / | / | /
O=C(CSc1nnc(Cn2nnc3ccccc32)o1)N(Cc1ccc(Cl)cc1)c1ccccc1 | 17.7 | 55.4 | 4.8 | 53.4* | 45.0* | 12.8* | 19.1*
Cc1c(C(C)C)c(=O)n(-c2ccc(S(=O)(=O)NC3CCCCC3)cc2)n1C | 22.1 | 57.0 | -3.6 | 52.9* | 58.8* | 14.2* | 21.1*
S=C(NCC1CC1)N/N=C/c1ccccc1Cl | / | / | 3.3 | / | / | / | /
NC(=O)c1ccc(N2CCN(S(=O)(=O)c3ccccc3)CC2)c([N+](=O)[O-])c1 | 24.5 | 41.3 | -2.4 | 72.1* | 70.8* | 23.0* | 28.3*
c1ccc2c(c1)[nH]c1c(N3CCCC3)ncnc12 | 17.4 | 63.3 | 1.1 | 46.1* | 39.4 | 17.9* | 22.9*
